Assay [1] has as its system DNA gyrase (Staphylococcus aureus). Description: In vitro activity against Staphylococcus aureus DNA gyrase supercoiling, expressed as IC50 novobiocin / IC50 compound.
Assay [2] concerns Staphylococcus epidermidis. In words: Antibacterial activity against oxacillin resistant Staphylococcus epidermidis 012GO42. In kind it is functional. The method in brief: (§1)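 MIC read after 24 h incubation by two-fold broth microdilution. Strains are tested with their labelled resistance phenotypes (ofloxacin, oxacillin, erythromycin, novobiocin, teicoplanin or vancomycin resistance, as given in each strain designation).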

The subject of the next assay is Enterococcus faecium. In words: Antibacterial activity against vancomycin, teicoplanin, erythromycin resistant Enterococcus faecium. In kind it is functional. The method in brief: as §1
Assay [3] relates to Staphylococcus aureus. Description: Antibacterial activity against Staphylococcus aureus 011HT3. The format is functional. Put shortly: (§2)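 MIC by 2-fold broth microdilution, read after 24 h incubation; strain resistance phenotypes noted.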
The next assay deals with Streptococcus pyogenes. In words: Antibacterial activity tested against Streptococcus pyogenes 02AIUC1. The format is functional. The method in brief:
as §2

Assay [4] has as its system Staphylococcus aureus. Description: Antibacterial activity tested against novobiocin resistant Staphylococcus aureus 011HT1. In kind it is functional. Put shortly: as §2
The subject of assay [5] is Staphylococcus aureus. Description: Antibacterial activity against ofloxacin,oxacillin,erythromycin resistant Staphylococcus aureus 011GO64. The format is functional. The method in brief:
as §1

Assay [6] in a line: In vitro activity against Staphylococcus aureus DNA gyrase subunit B supercoiling, expressed as IC50 novobiocin / IC50 compound. The format is functional.

Values after ≈ are worked out from the molar mass of the structure shown.

For the compound `CC#CCONC(=O)O[C@H]1[C@@H](O)[C@H](Oc2ccc3c(=O)c(C(=O)OCC)c(O)oc3c2C)OC(C)(C)[C@@H]1OC`, in assay [1], the Ratio came to 0.5. Also, the MIC (commonly the lowest concentration that inhibits growth of the organism) in assay [2] was 10 µg/mL (≈ 18.2 µM); in the assay on Enterococcus faecium, more than 40 µg/mL; in the assay with Staphylococcus aureus [3] it was 10 µg/mL (≈ 18.2 µM); against Streptococcus pyogenes it was more than 40 µg/mL; against Staphylococcus aureus [4], more than 40 µg/mL; against Staphylococcus aureus [5], 40 µg/mL (≈ 72.8 µM).

As to `C#CCONC(=O)O[C@H]1[C@@H](O)[C@H](Oc2ccc3c(=O)c(/C(C)=N/OCC)c(O)oc3c2C)OC(C)(C)[C@@H]1OC`, the MIC was determined as 0.15 µg/mL (≈ 0.273 µM) in assay [2]; 1.2 µg/mL (≈ 2.19 µM) with Enterococcus faecium; 0.08 µg/mL (≈ 0.146 µM) with Staphylococcus aureus [3]; 0.6 µg/mL (≈ 1.09 µM) against Streptococcus pyogenes; 2.5 µg/mL (≈ 4.56 µM) in the assay with Staphylococcus aureus [4]; 0.15 µg/mL (≈ 0.273 µM) with Staphylococcus aureus [5]. Further, the Ratio in assay [6] turned out to be 8.3.

The values are drawn from ChEMBL document CHEMBL1132760, “Coumarin inhibitors of gyrase B with N-propargyloxy-carbamate as an effective pyrrole bioisostere” (2000).
